Screens: PubChem, several laboratories
Hits are enriched below; roughly 4.1% of the tested compounds scored in any of these assays.
Cl transport mod = KCC2 (human) Cl- transport modulation. 2.2% of 190,000 active. KCC2 cells, thallium flux FluoZin-2 fluorescence. AID 1456. B-score of Tl+ flux slope (higher = more flux/activation; lower = inhibition) at 10 µM;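 active means thallium flux slope and its plate-corrected score both differing from the plate sample mean at a set confidence after two filtering rounds, in either direction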;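 further: slope of fluorescence scaled to starting intensity during 10 to 20 s after thallium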
Target sequence (Q9H2X9 whole entry, looked up): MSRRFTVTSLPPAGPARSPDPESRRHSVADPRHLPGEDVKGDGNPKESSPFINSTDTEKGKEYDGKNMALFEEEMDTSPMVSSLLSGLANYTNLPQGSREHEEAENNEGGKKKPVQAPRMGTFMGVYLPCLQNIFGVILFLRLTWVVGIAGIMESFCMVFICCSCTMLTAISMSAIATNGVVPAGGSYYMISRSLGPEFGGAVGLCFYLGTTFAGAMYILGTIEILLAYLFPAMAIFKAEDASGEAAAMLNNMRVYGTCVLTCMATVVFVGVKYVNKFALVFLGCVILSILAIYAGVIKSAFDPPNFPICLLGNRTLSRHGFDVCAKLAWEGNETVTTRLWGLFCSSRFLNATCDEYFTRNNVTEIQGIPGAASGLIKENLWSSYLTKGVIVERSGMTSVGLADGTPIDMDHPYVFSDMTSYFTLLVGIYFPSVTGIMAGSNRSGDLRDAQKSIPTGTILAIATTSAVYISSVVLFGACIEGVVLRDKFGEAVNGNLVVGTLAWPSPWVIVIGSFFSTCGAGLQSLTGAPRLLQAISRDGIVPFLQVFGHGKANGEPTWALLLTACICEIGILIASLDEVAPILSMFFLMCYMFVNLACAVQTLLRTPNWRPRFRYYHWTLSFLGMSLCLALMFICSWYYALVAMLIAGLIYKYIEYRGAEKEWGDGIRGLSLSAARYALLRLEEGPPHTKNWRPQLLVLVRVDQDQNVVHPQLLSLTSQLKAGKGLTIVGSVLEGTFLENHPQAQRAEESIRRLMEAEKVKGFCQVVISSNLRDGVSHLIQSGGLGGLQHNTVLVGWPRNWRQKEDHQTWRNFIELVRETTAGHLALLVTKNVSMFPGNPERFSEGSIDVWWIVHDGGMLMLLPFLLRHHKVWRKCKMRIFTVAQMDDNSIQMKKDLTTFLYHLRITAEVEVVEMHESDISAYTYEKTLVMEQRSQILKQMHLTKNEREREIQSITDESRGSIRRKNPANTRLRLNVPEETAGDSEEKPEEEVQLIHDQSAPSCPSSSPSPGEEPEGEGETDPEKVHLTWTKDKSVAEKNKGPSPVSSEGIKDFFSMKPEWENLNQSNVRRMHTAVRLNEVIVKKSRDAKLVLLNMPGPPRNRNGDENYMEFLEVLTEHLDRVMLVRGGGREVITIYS
KCNQ1 block = human KCNQ1 channel inhibition | P51787 | CHO-K1 KCNQ1, FluxOR thallium flux fluorescence; stronger effect = higher value | B-score at 10 µM | 1.3% of 310,000 active | AID 2642;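 active means compounds whose thallium flux B-score, printed positive for inhibition, exceeds three library SD while starting fluorescence stays within three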;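 further: channel opened by potassium depolarization with thallium stimulus after 20 min compound exposure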
KCNK9 inh = inhibitors of human KCNK9 two-pore domain potassium channel; AID 488922; Q9NPC2; 1.2% of 310,000 active; B-score at 10 µM; HEK293 KCNK9, FluxOR thallium flux fluorescence; stronger effect = lower value;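 active means ratio B-score over 3 SD below the library mean, with starting fluorescence within 5 SD of its mean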;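 further: negative B-score means less thallium flux so channel inhibition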
KCNQ1 pot = potentiates or activates the human KCNQ1 potassium channel; P51787; CHO-K1 KCNQ1, thallium flux FluxOR fluorescence; stronger effect = higher value; B-score at 10 µM; 0.35% of 310,000 active;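 active means fluorescence ratio B-score, a plate-corrected score, at least three library SD, with initial intensity B-score within 5 SD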
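assay system = CHO-K1 cells stably expressing KCNQ1 | medium = assay buffer, equal DMSO in all wells | timing = 37 °C overnight plating, 90-min dark dye load, 20-min compound pretreatment | measured by = kinetic FluxOR thallium fluorescence, 10-s 1-Hz baseline, 110-s post-stimulus read | measure = fluorescence change relative to baseline, converted to B score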
KCNK3 inh = human KCNK3 channel inhibition, primary screen. O14649. CHO-KCNK3 thallium flux, FluxOR fluorescence; stronger effect = lower value. B-score at 10 µM. 0.84% of 340,000 active. AID 602410;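 active means B-score under library mean minus 4 SD, starting fluorescence ratio at most library mean plus 5 SD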;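 further: more negative B-score means stronger inhibition of thallium flux through KCNK3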
hERG rescue = hERG (human) protection from proarrhythmic block. CHO-hERG, FluxOR thallium flux, dofetilide IC70 present. activation (rescue from dofetilide block), less the hit threshold, % at 10 µM. 0.51% of 310,000 active. AID 1511;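 active means activation above the mean of controls blocked by dofetilide plus 5 SD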;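 further: thallium influx through hERG after potassium depolarization seen as dye fluorescence rise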
KCC2 secondary = KCC2 (human) modulation, secondary assay; 15% of 3,700 active; normalised thallium flux (F/F0 slope) at 10 µM; HEK293-KCC2, thallium flux, FluoZin2 fluorescence; stronger effect = higher value; AID 1713; shares compounds with Cl transport mod;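 active means thallium flux slope above the same plate's solvent-only control mean plus 3 SD; inconclusive means the two replicate wells disagree; inactive means no significant difference from solvent-only control wells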
KCC2 bumet counter = thallium flux persisting under bumetanide in KCC2 cells, counter-screen secondary assay. shares compounds with Cl transport mod. HEK293-KCC2 + bumetanide/ouabain, thallium flux FluoZin2; stronger effect = higher value. normalized thallium flux at 10 µM. 49% of 3,700 active;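 active means thallium entry rate above the same plate's blocked-transporter control wells by more than 3 SD; inconclusive means the two repeat wells disagree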;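 further: raw slope of fluorescence over initial fluorescence between 10 and 20 s after thallium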
KCC2 secondary2 = confirmation of human KCC2 transport modulators | 23% of 3,700 active | AID 1715 | normalized thallium flux at 10 µM | HEK293-KCC2, thallium flux FluoZin2 fluorescence; actives lie on both sides; F/F0 rise rate, 10–20 s post-thallium | shares compounds with Cl transport mod;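 active means thallium flux slope more than 3 SD above or below the plate's solvent-only control mean, mostly below; inconclusive means the two repeat wells disagreed; inactive means no significant shift from solvent-only controls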;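 further: raw slope with 0.1% DMSO as baseline and bumetanide as block control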
HEK counter1 = parental HEK flux effect, counter-screen; shares compounds with Cl transport mod; HEK293 parental cells, thallium flux FluoZin2, ouabain; baseline-ratio fluorescence slope, 10–20 s after thallium; thallium flux rate (normalised fluorescence) at 10 µM; 46% of 3,700 active; AID 1716;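 active means thallium flux rate significantly above the same plate's solvent-only control wells, beyond their mean plus 3 SD; inconclusive means the two replicate wells gave conflicting results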
KCC2 retest ouab = confirmation of human KCC2 modulators with ouabain | shares compounds with Cl transport mod | HEK293-KCC2, thallium flux FluoZin2 fluorescence; bidirectional: low = inhibitor, high = activator | raw Tl+ flux slope (below DMSO = inhibition, above = activation) at 10 µM | 48% of 3,700 active | AID 1717;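 active means thallium flux slope beyond 3 SD from same-plate DMSO control mean in most replicates, usually higher, sometimes lower; inconclusive means repeat tests gave conflicting results; inactive means no significant difference from controls in most replicates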;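 further: slope of initial-normalized fluorescence between seconds 10 and 20 after thallium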
HEK293 Tl flux2 = parental HEK flux effect, counter-screen 2; 33% of 3,700 active; AID 1718; shares compounds with Cl transport mod; thallium flux slope at 10 µM; HEK293 parental, thallium flux FluoZin-2 fluorescence slope;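 active means thallium flux slope above the same plate's solvent-control mean plus 3 SD in both duplicate wells; inconclusive means duplicate wells that disagreed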;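 further: run without ouabain in cells lacking the KCC2 cotransporter; slope of fluorescence scaled to its starting value between 10 and 20 s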
KCNK9 inh conf = confirmation of human KCNK9 potassium channel inhibitors | shares compounds with KCNK9 inh | HEK293 KCNK9 cells, FluxOR thallium flux fluorescence | inhibition, % at 10 µM | 43% of 4,900 active | AID 492992;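 active means thallium signal inhibited by more than 5 SD of the compound-free buffer control wells, on both duplicate plates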;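 further: 0% = assay buffer control wells without compound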
Kir2-1 spec = mouse Kir2.1 off-target activity of KCNK9 modulators; 4% of 4,900 active; Kir2.1 cells, FluxOR thallium flux fluorescence; shares compounds with KCNK9 inh; AID 492993; inhibition, % at 10 µM;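 active means thallium signal drop more than 5 SD beyond the mean of the no-compound control wells, seen in both duplicate plates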;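 further: signal is fluorescence rise after thallium addition divided by baseline fluorescence; plate controls were assay buffer only for no effect and full block by chlorpromazine control for full effect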
KCNK9 uninduced = non-induced cell nonspecific activity of KCNK9 modulators; AID 492997; shares compounds with KCNK9 inh; 40% of 4,900 active; inhibition, % at 10 µM; non-induced KCNK9-HEK293, FluxOR thallium flux;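 active means thallium signal drop beyond 5 SD of the untreated control mean, on both duplicate plates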;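 further: plate controls were buffer only IC0 wells for no effect and SID17386958 at its maximal inhibitory level for full effect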
Active calls of the source: *; i = inactive; ? = inconclusive; . = no result given.

SMILES | Cl transport mod | KCNQ1 block | KCNK9 inh | KCNQ1 pot | KCNK3 inh | hERG rescue | KCC2 secondary | KCC2 bumet counter | KCC2 secondary2 | HEK counter1 | KCC2 retest ouab | HEK293 Tl flux2 | KCNK9 inh conf | Kir2-1 spec | KCNK9 uninduced
CCOc1cc(N2CCOCC2)c(OCC)cc1NC(=O)c1ccc(OC)cc1 | . | i | i | i | i | -14 | . | . | . | . | . | . | . | . | .
C=CC[C@H](CC(=O)NCCO)C(=O)NC[C@@H](OC(=O)[C@H](CC=C)CC(=O)OC(C)(C)C)c1ccccc1 | . | . | . | . | i | . | . | . | . | . | . | . | . | . | .
O=C(COC(=O)c1cc[n+]([O-])cc1)Nc1ccc([N+](=O)[O-])cc1 | 0.44 | i | i | i | i | -19 | . | . | . | . | . | . | . | . | .
C/C(=N\NC(=S)NCCc1ccccc1)c1ccc(Cl)cc1 | 6.2* | i | i | i | i | 0 | 0.0061 | 0.014* | 0.03 | 0.014* | 0.023 | ? | i | i | i
Cc1cccn2c(=O)c3cc(C#N)c(=NC(=O)c4ccco4)n(Cc4ccco4)c3nc12 | -0.9 | i | i | i | i | -4 | . | . | . | . | . | . | . | . | .
N#Cc1ccccc1CCN1C(=O)c2ccccc2C1=O | . | i | i | i | i | -4 | . | . | . | . | . | . | . | . | .
NC(=O)c1sc(-c2ccsc2)cc1NS(=O)(=O)c1ccc(C(F)(F)F)cc1 | -5.4* | i | i | i | i | -14 | 0.0074 | 0.0061 | 0.03 | 0.0069 | 0.012* | 0.011 | i | i | i
CCN(CC)c1nc(C#N)nc(N(CC)CC)n1 | 0.036 | i | i | i | i | -8 | . | . | . | . | . | . | i | i | i
Cc1ccc(SCCNC(=O)/C=C/c2cccc([N+](=O)[O-])c2)cc1 | -4.5* | i | i | i | i | -5 | 0.0073 | 0.0047 | 0.035 | 0.0068 | 0.015* | 0.011 | i | i | i
CCCCC(c1nnnn1Cc1ccco1)N1CCN(c2nc3ccccc3s2)CC1 (stereo not drawn) | -6.9* | i | -16* | i | i | -10 | 0.0092 | 0.0063 | ? | 0.0067 | 0.015* | 0.011 | 48%* | i | 33%*
Cc1ccc(C)c(NC(=S)N/N=C2/CCCCc3ccccc32)c1 | 9.6* | i | i | i | i | -4 | 0.0064 | 0.036* | 0.047* | 0.037* | 0.038* | 0.038* | i | i | i
O=C(O)c1ccccc1-c1ccccc1C(=O)Nc1ccc(-c2nc3cc(Cl)ccc3o2)cc1 | -3.7* | i | i | i | i | -17 | 0.0075 | 0.0048 | 0.019* | 0.0077 | 0.012* | 0.01 | i | i | i
Cc1nn(-c2ccccc2)c(N)c1Sc1cccc([N+](=O)[O-])c1 | -7* | i | -13* | i | i | -9 | 0.0085 | 0.0048 | 0.031 | 0.0053* | 0.028 | 0.0097 | 66%* | i | 29%*
CCn1cc(CCCC(=O)NCc2ccc(OC)cc2)c2ccccc21 | . | i | i | i | i | -3 | . | . | . | . | . | . | i | i | i
COc1ccc(C(=O)C2CCCN(C(=O)c3noc4c3CCCC4)C2)c(C)c1 (stereo not drawn) | . | i | i | i | i | -4 | 0.0064 | 0.004 | 0.028 | ? | 0.017 | 0.01 | i | i | i
COc1cc(-c2c(C#N)c(N)nc(SCc3ccncc3)c2C#N)cc(OC)c1OC | . | i | -10* | i | i | -16 | 0.0085 | 0.0065 | 0.029 | 0.0072 | ? | ? | i | i | 27%*
Cc1nn(-c2cc(C(F)(F)F)ccc2Cl)c2nc(C(Cl)(Cl)Cl)[nH]c(=O)c12 | 50* | i | i | i | i | -4 | 0.0058 | 0.061* | 0.048* | 0.036* | 0.048* | 0.034* | i | i | i
CN(Cc1cccc(Cl)c1Cl)C(=O)c1cc(S(=O)(=O)N2CCOCC2)ccc1F | . | . | . | . | i | . | . | . | . | . | . | . | . | . | .
Cc1cccc(C)c1OCc1cc(C(=O)N(C)CCc2ccccn2)no1 | . | i | i | i | i | -8 | . | . | . | . | . | . | . | . | .
CN1CCN(C(=O)c2cc(COc3c(F)cccc3F)on2)CC1c1ccccc1 (stereo not drawn) | -4* | i | i | i | i | -8 | 0.0071 | 0.0047 | 0.033 | 0.0067 | 0.015* | 0.012 | i | i | i
O=C(O)C1(Cc2nc3ccccc3[nH]2)CCCC1 | . | i | i | i | i | -7 | . | . | . | . | . | . | . | . | .
CN(C1CCS(=O)(=O)C1)S(=O)(=O)c1cccc2nsnc12 (stereo not drawn) | . | i | i | i | i | -2 | 0.006 | 0.0046 | 0.029 | 0.0077 | 0.018 | 0.011 | . | . | .
Cc1nnnn1/C(=C\c1ccccc1)C(=O)OCC(=O)Nc1cccc(S(=O)(=O)N(C)C)c1 | . | . | . | . | i | . | . | . | . | . | . | . | . | . | .
CCCCCCCC(=O)NNC(=O)c1c(O)c2ccccc2n(CC)c1=O | 11* | i | i | i | i | -6 | 0.0052 | 0.016* | 0.033 | 0.017* | ? | 0.019* | i | i | i
O=C(NCc1ccco1)c1ccccc1SCC(=O)N1CCCC1 | . | . | . | . | i | . | . | . | . | . | . | . | . | . | .
Cc1cc(F)ccc1S(=O)(=O)N1CCCOC1CNC(=O)C(=O)NC1CCCCC1 (stereo not drawn) | . | i | i | i | i | -3 | . | . | . | . | . | . | . | . | .
